H9c2 TAG inh: reduces triacylglycerol accumulation in H9c2 cells; inhibition, % at 12.5 µM; 230,000 compounds, 0.66% hits; AID 651582; Nile Red lipid (TAG) fluorescence; cells loaded with 200 µM oleic acid;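 active means pattern-corrected inhibition of lipid staining of at least 50% with the nuclear-stain viability signal not falling by more than 50%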;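 further: 0% = DMSO wells and 100% = triacsin C control wells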
Cardio protect: modulators protecting cardiomyocytes from myocardial damage; protection from H2O2 cell death, % at 20 µM; 360,000 compounds, 0.63% hits; H9c2 cardiomyocytes, H2O2 injury protection, ATPLite, 2 h;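 active means compounds giving at least 50% protection of heart cells from peroxide-induced death in the single-dose screen, raw or plate-pattern-corrected value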;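 further: 0% = DMSO wells with peroxide and 100% = DMSO wells without peroxide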
DAGLB inhibitor: blocks human DAGLB lipase activity. HEK293T DAGLB membrane lysate, EnzChek fluorogenic substrate. inhibition, % at 5.17 µM. 340,000 compounds, 0.059% hits; in the data active means inhibition above about 34%;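 further: 0% = enzyme with vehicle and 100% = wells lacking enzyme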
Target sequence (Q8NCG7 whole entry, looked up): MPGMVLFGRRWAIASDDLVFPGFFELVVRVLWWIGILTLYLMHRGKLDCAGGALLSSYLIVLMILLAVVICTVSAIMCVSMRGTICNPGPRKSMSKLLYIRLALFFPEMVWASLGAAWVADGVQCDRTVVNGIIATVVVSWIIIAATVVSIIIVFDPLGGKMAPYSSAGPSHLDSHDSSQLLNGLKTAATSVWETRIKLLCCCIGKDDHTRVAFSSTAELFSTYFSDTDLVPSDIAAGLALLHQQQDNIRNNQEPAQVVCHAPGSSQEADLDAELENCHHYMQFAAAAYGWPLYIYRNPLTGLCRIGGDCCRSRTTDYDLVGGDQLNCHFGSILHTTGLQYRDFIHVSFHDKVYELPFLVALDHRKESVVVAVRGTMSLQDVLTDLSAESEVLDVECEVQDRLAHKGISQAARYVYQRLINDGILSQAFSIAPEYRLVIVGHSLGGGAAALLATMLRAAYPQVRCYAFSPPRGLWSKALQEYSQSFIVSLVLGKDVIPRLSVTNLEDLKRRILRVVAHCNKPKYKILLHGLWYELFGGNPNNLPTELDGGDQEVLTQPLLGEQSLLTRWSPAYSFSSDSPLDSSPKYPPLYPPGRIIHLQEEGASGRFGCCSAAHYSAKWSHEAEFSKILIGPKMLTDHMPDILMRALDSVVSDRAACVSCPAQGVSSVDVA
Tn6 DDE FP: disrupts Tn6 cyclic peptide binding to fibrin D-Dimer-E complex | P02675 | Fibrin DD(E) TRITC-Tn6 fluorescence polarization displacement | inhibition, % at 8.3 µM | 370,000 compounds, 0.21% hits;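 active means inhibition above a per-campaign cutoff: mean of compounds within control limits plus 3 SD, cut at about 15% in these data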;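 further: 0% = median of all compound wells on the plate and 100% = blocking peptide control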
MT1-MMP act inh: inhibitors of human MT1-MMP activation. P50281. 360,000 compounds, 0.061% hits. AID 651647. GFP/RFP ratio change, % at 20 µM. HT1080 RFP-PRO-GFP cells, GFP/RFP ratio fluorescence, overnight; percent of plate control window, DMSO zero;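 active means GFP/RFP ratio change of at least 30% with cell ATP level not reduced by more than half and red fluorescence within 50% of control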
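Assay system – RFP-PRO-GFP reporter HT1080 cells · Compound dosing – single dose of 20 µM compound, 1% DMSO final · Incubation – overnight compound exposure at 37 °C · Measure – GFP/RFP fluorescence ratio · Benchmarks – DMSO wells and RFP-L50D-GFP cells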
DDE Tn7 FP inh: inhibitors of Tn7 peptide binding to human fibrin DD(E) | 370,000 compounds, 0.13% hits | P02675 | AID 720508 | inhibition, % at 8.3 µM | FP displacement of FITC-Tn7 peptide from fibrin DD(E); 0% = median of compound wells per plate;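 active means inhibition above the mean of compounds falling within the control limits plus 3 SD of them, cut at about 14% in these data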;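 further: 0% = plate median of compound wells and 100% = 10 µM Aha-Tn7 peptide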
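system = human fibrin DD(E) protein | quantity = DD(E) 2 µM final | medium = Tris/NaCl/CaCl2 buffer, pH 7.8 | also added = labelled Tn7 tracer, 0.1 µM | compound dosing = single point at 8.3 µM | timing = compound with protein 10 min, then 3 h after probe, room temperature | signal = FP measurement | benchmarks = Aha-Tn7 high control | repeats = one replicate per compound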
TAG conf: triacylglycerol accumulation inhibition, confirmation; shares compounds with H9c2 TAG inh; H9c2 lipid accumulation, Nile Red fluorescence; cells loaded with 200 µM oleic acid; inhibition, % at 12.5 µM; 990 compounds, 71% hits; AID 651629;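 active means mean inhibition across replicates of 40% or more; inactive means mean inhibition below 40%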;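 further: plate controls were DMSO only wells for no effect and Triacsin C treated wells for full effect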
An asterisk follows results filed as active; / = no result shown; ! = not active in a repeat. The list is not random: actives were taken first. Their share in the collection is about 1.4%.

SMILES | H9c2 TAG inh | Cardio protect | DAGLB inhibitor | Tn6 DDE FP | MT1-MMP act inh | DDE Tn7 FP inh | TAG conf
O=C(c1ccc(F)cc1)C1CCN(C(=O)NC2CCCCC2)CC1 | 50* | -1 | -4 | -3 | 3 | -2 | 29
COCCCNC(=O)Cn1nc(Cc2ccncc2)c2ccccc2c1=O | / | / | / | 15 | / | 5 | /
COC(=O)C1=C(C)N(Cc2cccc(C(F)(F)F)c2)C(=NCc2ccccc2C(F)(F)F)NC1c1cccc(F)c1 (centres undefined) | / | / | / | 1 | / | -10 | /
COc1ccc(S[C@]2(C(=O)N3CCN(c4ncccn4)CC3)CC(=O)N(C(=O)/C=C/c3ccccc3)[C@@H]2c2ccc(OC)cc2)cc1 | / | / | / | 1 | / | 1 | /
CC(CCN1CCC(C(O)(c2ccccc2)c2ccccc2)CC1)Oc1cccc(F)c1 (centres undefined) | / | / | / | 7 | / | -2 | /
COc1ccccc1NS(=O)(=O)c1cccc(NC(=O)Nc2ccccc2)c1 | / | -10 | 1 | -9 | -2 | -7 | /
O=c1cc(-c2cccc(Cl)c2)oc2cccc(O)c12 | 92* | -4 | -2 | 2 | 2 | -9 | 1
O=C1NC(=O)C2(CCOc3ccc(F)cc32)N1 (centres undefined) | / | / | / | 4 | / | 0 | /
O=c1cc(-c2ccccc2Cl)oc2ccc([N+](=O)[O-])c(O)c12 | 7 | 2 | 4 | 2 | -2 | 4 | /
COc1cc(-c2cnc3c(NC=O)cc(-c4cccc(C(F)(F)F)c4)cn23)cc(OC)c1OC | 28 | 3 | / | 2 | 16 | -9 | /
CC(=O)NC(c1ccc(Cl)cc1)c1ccc2cccnc2c1O (centres undefined) | 84 | 30 | 12 | -11 | 14 | -4 | /
c1ccn(-c2ccc(-c3noc(CCc4ccncc4)n3)cc2)c1 | / | / | / | -4 | / | -2 | /
CN1C(=O)C[C@@](C#N)(C(=O)N2CCCC2)[C@H]1c1ccccc1 | / | / | / | 0 | / | 7 | /
COc1ccccc1Nc1nnc(SCC(=O)Nc2nc(-c3ccc(F)cc3)cs2)s1 | 51* | 6 | 1 | -6 | -5 | -3 | 57*
COc1ccc(-c2csc(NC(=O)CC(C)C)n2)cc1 | 65* | -1 | 0 | -8 | -6 | -2 | 32
COCCNC(=S)N(C)[C@H]1C[C@H]2c3[nH]c4c(-c5cccc(C)c5)cccc4c3CCN2C[C@H]1[C@H](C)O | / | / | / | -3 | / | -6 | /
Nc1[nH]c(C(=O)c2ccccc2)c(-c2ccc(Cl)c(F)c2)c1C(=O)c1c[nH]c2ccccc12 | / | / | / | 8 | / | 2 | /
Cc1ccc(-c2nn3c(C)nnc3c3ccccc23)cc1S(=O)(=O)NC(C)c1ccccc1 (centres undefined) | 50* | 91* | 0 | -4 | 8 | -1 | 53*
COc1cc(OC)c(-c2nn3c(-c4ccco4)nnc3s2)cc1OC | 54* | 74* | 0 | 7 | 16 | 0 | 38
O=C(Nc1ccc(Cl)cc1)c1csc([C@@H]2C[C@H](O)[C@@H](CO)O2)n1 | 54* | -3 | / | 6 | 3 | 4 | 0
Cc1ccc(C(=O)Nc2cccc(C(F)(F)F)c2)cc1NC(=O)c1nccn1C | 96*! | -5 | 0 | 6 | 7 | -5 | 9
COCCS(=O)(=O)N(Cc1ccc(Br)cc1)[C@@H](C)C(=O)OC | 53* | 1 | -1 | -3 | 3 | 0 | -3
CCn1c(SCC(=O)Nc2ccccc2-c2ccccc2)nnc1-c1cnccn1 | / | / | / | 2 | / | 2 | /
Nc1ncnc2c1ncn2[C@@H]1O[C@H](CNCc2cn(CC(=O)NC3CC3)c3ccccc23)[C@@H](O)[C@H]1O | 76* | 10 | -3 | -3 | 1 | 4 | 5
COc1cc2c(cc1OC)C(COc1ccccc1OC)N(C(=O)C(C)C)CC2 (centres undefined) | 24 | -2 | 0 | -1 | 1 | 0 | /
SMILES | H9c2 TAG inh | Cardio protect | DAGLB inhibitor | Tn6 DDE FP | MT1-MMP act inh | DDE Tn7 FP inh | TAG conf
Fc1cccc(/C=N/Nc2cc(N3CCOCC3)ncn2)c1 | 60* | -7 | -5 | 4 | -7 | 6 | 29
Nc1c(C(=O)NC2CCCC2)c2nc3ccccc3nc2n1/N=C/c1cccnc1 | 69* | 23 | 0 | -4 | -3 | 5 | 72*
Cc1c(C(=O)OCCOC(C)C)[nH]c2c1C(=O)CC(c1ccco1)C2 (centres undefined) | 43 | 8 | -2 | / | 16 | / | /
Cc1cc(C(=O)COC(=O)c2ccc([N+](=O)[O-])o2)c(C)n1CC1CCCO1 (centres undefined) | 72* | 2 | 0 | 0 | 2 | 5 | 54*
C=CCC[C@H](Cc1ccc(F)cc1)C(=O)OC[C@@H](NC(=O)[C@@H](CC=C)CC(=O)N(CCO)Cc1ccccc1)C(C)(C)C | 87* | -6 | -10 | 6 | -14 | -4 | 93*
Cc1ccc(CN2CCCCC(NC(=O)c3c(F)cccc3F)C2=O)cc1 (centres undefined) | / | / | / | 2 | / | -9 | /
c1ccc(-c2csc(NNC3=NCCCCC3)n2)cc1 | 85* | 4 | -1 | -6 | 4 | -7 | 108*
CN1CCCC(n2nc(Cc3ccc(Cl)cc3)c3ccccc3c2=O)CC1 (centres undefined) | 85* | -21 | -3 | 2 | -2 | 0 | 40*
COc1ccccc1N(CC(=O)NCCSCc1ccc(Cl)cc1)S(C)(=O)=O | / | -3 | -1 | -2 | 2 | 1 | /
COc1ccc(CCNc2nnc(Sc3nnnn3-c3ccccc3)s2)cc1OC | 97* | 0 | -1 | -7 | 9 | -1 | 76*
Cc1cccc(Oc2nc(-c3ccccn3)nc3ccccc23)c1 | 66* | -3 | -7 | -2 | -10 | -3 | 46*
Nc1cccc(-c2c[nH]c3ncc(-c4cccnc4)cc23)c1 | -18 | 9 | 2 | / | -13 | / | /
Nc1c(Cl)cc(-c2csc(N3CCCC3c3nc4cc(Cl)c(Cl)cc4n3CCCO)n2)cc1Cl (centres undefined) | 71* | -2 | 4 | 5 | -2 | 0 | 79*
Cc1noc(C)c1COc1cccc(C(=O)OCC(=O)N2CC(=O)Nc3ccccc32)c1 | 66* | 12 | 1 | -7 | 5 | 7 | 89*

Source: PubChem BioAssay
